Results as given in ChEMBL document CHEMBL3124924, “Bifunctional ethyl 2-amino-4-methylthiazole-5-carboxylate derivatives: synthesis and in vitro biological evaluation as antimicrobial and anticancer agents” (2014).
≈ marks a conversion by molar mass, not a printed value. Calls of active or inactive are those of the source. No cut-off for these calls is given here.

tested on: U-251; assay: Cytotoxicity against human U251 cells assessed as growth inhibition at 10 uM after 48 hrs by SRB assay; type: functional; conditions: U-251, 48 h, read-out: GI
Outline: (§1)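 NCI-60 one-dose primary screen run by the NCI Drug Evaluation Branch across the full 60-line panel. Single high-dose treatment with 48 h continuous drug exposure. Cell growth estimated by sulforhodamine B protein staining. Results given as percent growth of treated cells and expressed as percentage growth inhibition.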

SMILES	inhibition of growth at 10 µM [%]
Cc1nc(NC(=S)Nc2ccc(F)cc2)sc1C(=O)NN	5.41

tested on: CCRF-CEM; assay: Cytotoxicity against human CCRF-CEM cells assessed as growth inhibition at 10 uM after 48 hrs by SRB assay; type: functional; conditions: read-out: GI; outline: as §1

SMILES	inhibition of growth at 10 µM [%]
Cc1nc(NC(=S)Nc2ccc(F)cc2)sc1C(=O)NN	< 10

tested on: HT-29; assay: Cytotoxicity against human HT-29 cells assessed as growth inhibition at 10 uM after 48 hrs by SRB assay; type: functional; conditions: HT-29, 48 h, read-out: GI; outline: as §1

SMILES	inhibition of growth at 10 µM [%]
Cc1nc(NC(=S)Nc2ccc(F)cc2)sc1C(=O)NN	< 10

tested on: K562; assay: Cytotoxicity against human K562 cells assessed as growth inhibition at 10 uM after 48 hrs by SRB assay; type: functional; conditions: K562, 48 h, read-out: GI; outline: as §1

SMILES	inhibition of growth at 10 µM [%]
Cc1nc(NC(=S)Nc2ccc(F)cc2)sc1C(=O)NN	< 10

tested on: HCT-15; assay: Cytotoxicity against human HCT15 cells assessed as growth inhibition at 10 uM after 48 hrs by SRB assay; type: functional; conditions: HCT-15, 48 h, read-out: GI; outline: as §1

SMILES	inhibition of growth at 10 µM [%]
Cc1nc(NC(=S)Nc2ccc(F)cc2)sc1C(=O)NN	< 10

tested on: Pseudomonas aeruginosa; assay: Antibacterial activity against Pseudomonas aeruginosa ATCC 27853 assessed as growth inhibition after 48 hrs by two-fold serial dilution assay; type: functional; conditions: ATCC 27853, 48 h
Outline: (§2)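 Twofold serial broth dilution run on compounds giving inhibition zones of 13 mm or more. Organisms pre-grown in suitable broth at 37 °C, 24 h for bacteria and 48 h for fungi. Dilution series 200, 100, 50, 25, 12.5, 6.25. Each 5 mL tube inoculated with 0.1 mL and incubated 37 °C for 48 h. Tubes scored for presence or absence of growth.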

SMILES	MIC [µg/mL]
Cc1nc(NC(=S)Nc2ccc(F)cc2)sc1C(=O)NN	50 (≈ 154 µM)

tested on: SW-620; assay: Cytotoxicity against human SW620 cells assessed as growth inhibition at 10 uM after 48 hrs by SRB assay; type: functional; conditions: SW-620, 48 h, read-out: GI; outline: as §1

SMILES	inhibition of growth at 10 µM [%]
Cc1nc(NC(=S)Nc2ccc(F)cc2)sc1C(=O)NN	6.48

tested on: Staphylococcus aureus; assay: Antibacterial activity against Staphylococcus aureus ATCC 6538 assessed as growth inhibition after 48 hrs by two-fold serial dilution assay; type: functional; conditions: ATCC 6538, 48 h; outline: as §2

SMILES	MIC [µg/mL]
Cc1nc(NC(=S)Nc2ccc(F)cc2)sc1C(=O)NN	6.25 (≈ 19.2 µM)

tested on: HCT-116; assay: Cytotoxicity against human HCT116 cells assessed as growth inhibition at 10 uM after 48 hrs by SRB assay; type: functional; conditions: HCT-116, 48 h, read-out: GI; outline: as §1

SMILES	inhibition of growth at 10 µM [%]
Cc1nc(NC(=S)Nc2ccc(F)cc2)sc1C(=O)NN	7.87

tested on: Bacillus spizizenii; assay: Antibacterial activity against Bacillus subtilis ATCC 6633 assessed as growth inhibition after 48 hrs by two-fold serial dilution assay; type: functional; conditions: ATCC 6633, 48 h; outline: as §2

SMILES	MIC [µg/mL]
Cc1nc(NC(=S)Nc2ccc(F)cc2)sc1C(=O)NN	12.5 (≈ 38.4 µM)

tested on: Candida albicans; assay: Antifungal activity against Candida albicans ATCC 10231 assessed as growth inhibition at 1 mg/mL after 48 hrs by agar-cup diffusion method; type: functional; conditions: ATCC 10231, 48 h, read-out: DIZ
Outline: (§3)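 Agar-cup diffusion: 1 mL of 6 h broth culture seeded per 100 mL molten sterile agar at 45 °C and poured into plates. 8 mm cups cut, each filled with 0.1 mL of 1 mg/mL test solution. Incubated 37 °C for 24 h, 48 h for C. albicans. DMSO control per organism. Inhibition zone diameter in mm, mean of three measurements.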

SMILES	zone of inhibition at 1000 µg/mL [mm]
Cc1nc(NC(=S)Nc2ccc(F)cc2)sc1C(=O)NN	> 13

tested on: NCI-H226; assay: Cytotoxicity against human NCI-H226 cells assessed as growth inhibition at 10 uM after 48 hrs by SRB assay; type: functional; conditions: NCI-H226, 48 h, read-out: GI; outline: as §1

SMILES	inhibition of growth at 10 µM [%]
Cc1nc(NC(=S)Nc2ccc(F)cc2)sc1C(=O)NN	5.35

tested on: Escherichia coli; assay: Antibacterial activity against Escherichia coli ATCC 25922 assessed as growth inhibition at 1 mg/mL after 24 hrs by agar-cup diffusion method; type: functional; conditions: ATCC 25922, 24 h, read-out: DIZ; outline: as §3

SMILES	zone of inhibition at 1000 µg/mL [mm]
Cc1nc(NC(=S)Nc2ccc(F)cc2)sc1C(=O)NN	> 13

tested on: SK-MEL-2; assay: Cytotoxicity against human SK-MEL-2 cells assessed as growth inhibition at 10 uM after 48 hrs by SRB assay; type: functional; conditions: SK-MEL-2, 48 h, read-out: GI; outline: as §1

SMILES	inhibition of growth at 10 µM [%]
Cc1nc(NC(=S)Nc2ccc(F)cc2)sc1C(=O)NN	30

tested on: MDA-MB-468; assay: Cytotoxicity against human MDA-MB-468 cells assessed as growth inhibition at 10 uM after 48 hrs by SRB assay; type: functional; conditions: MDA-MB-468, 48 h, read-out: GI; outline: as §1

SMILES	inhibition of growth at 10 µM [%]
Cc1nc(NC(=S)Nc2ccc(F)cc2)sc1C(=O)NN	5.5

tested on: Escherichia coli; assay: Bactericidal activity against Escherichia coli ATCC 25922 after 18 hrs; type: functional; conditions: ATCC 25922, 18 h
Outline: (§4)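 Continuation of the broth-dilution MIC test. A loopful from each tube without visible growth spread on a quarter of a Mueller-Hinton agar plate and incubated 18 h. Lowest concentration giving no growth on subculture taken as the MBC.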

SMILES	MBC [µg/mL]
Cc1nc(NC(=S)Nc2ccc(F)cc2)sc1C(=O)NN	12.5 (≈ 38.4 µM)

tested on: Bacillus spizizenii; assay: Bactericidal activity against Bacillus subtilis ATCC 6633 after 18 hrs; type: functional; conditions: ATCC 6633, 18 h; outline: as §4

SMILES	MBC [µg/mL]
Cc1nc(NC(=S)Nc2ccc(F)cc2)sc1C(=O)NN	12.5 (≈ 38.4 µM)

tested on: UACC-62; assay: Cytotoxicity against human UACC62 cells assessed as growth inhibition at 10 uM after 48 hrs by SRB assay; type: functional; conditions: UACC-62, 48 h, read-out: GI; outline: as §1

SMILES	inhibition of growth at 10 µM [%]
Cc1nc(NC(=S)Nc2ccc(F)cc2)sc1C(=O)NN	10.8

tested on: LOX IMVI; assay: Cytotoxicity against human LOXIMVI cells assessed as growth inhibition at 10 uM after 48 hrs by SRB assay; type: functional; conditions: read-out: GI; outline: as §1

SMILES	inhibition of growth at 10 µM [%]
Cc1nc(NC(=S)Nc2ccc(F)cc2)sc1C(=O)NN	6.73

tested on: PC-3; assay: Cytotoxicity against human PC3 cells assessed as growth inhibition at 10 uM after 48 hrs by SRB assay; type: functional; conditions: PC-3, 48 h, read-out: GI; outline: as §1

SMILES	inhibition of growth at 10 µM [%]
Cc1nc(NC(=S)Nc2ccc(F)cc2)sc1C(=O)NN	2.36

tested on: HCC 2998; assay: Cytotoxicity against human HCC2998 cells assessed as growth inhibition at 10 uM after 48 hrs by SRB assay; type: functional; conditions: HCC 2998, 48 h, read-out: GI; outline: as §1

SMILES	inhibition of growth at 10 µM [%]
Cc1nc(NC(=S)Nc2ccc(F)cc2)sc1C(=O)NN	10.5

tested on: NCI-H522; assay: Cytotoxicity against human NCI-H522 cells assessed as growth inhibition at 10 uM after 48 hrs by SRB assay; type: functional; conditions: NCI-H522, 48 h, read-out: GI; outline: as §1

SMILES	inhibition of growth at 10 µM [%]
Cc1nc(NC(=S)Nc2ccc(F)cc2)sc1C(=O)NN	< 10

tested on: SR; assay: Cytotoxicity against human SR cells assessed as growth inhibition at 10 uM after 48 hrs by SRB assay; type: functional; conditions: read-out: GI; outline: as §1

SMILES	inhibition of growth at 10 µM [%]
Cc1nc(NC(=S)Nc2ccc(F)cc2)sc1C(=O)NN	< 10

tested on: RPMI-8226; assay: Cytotoxicity against human RPMI8226 cells assessed as growth inhibition at 10 uM after 48 hrs by SRB assay; type: functional; conditions: RPMI-8226, 48 h, read-out: GI; outline: as §1

SMILES	inhibition of growth at 10 µM [%]
Cc1nc(NC(=S)Nc2ccc(F)cc2)sc1C(=O)NN	< 10

tested on: Pseudomonas aeruginosa; assay: Antibacterial activity against Pseudomonas aeruginosa ATCC 27853 assessed as growth inhibition at 1 mg/mL after 24 hrs by agar-cup diffusion method; type: functional; conditions: ATCC 27853, 24 h, read-out: DIZ; outline: as §3

SMILES	zone of inhibition at 1000 µg/mL [mm]
Cc1nc(NC(=S)Nc2ccc(F)cc2)sc1C(=O)NN	> 13

tested on: SN12C; assay: Cytotoxicity against human SN12C cells assessed as growth inhibition at 10 uM after 48 hrs by SRB assay; type: functional; conditions: read-out: GI; outline: as §1

SMILES	inhibition of growth at 10 µM [%]
Cc1nc(NC(=S)Nc2ccc(F)cc2)sc1C(=O)NN	2.43

tested on: SF-268; assay: Cytotoxicity against human SF268 cells assessed as growth inhibition at 10 uM after 48 hrs by SRB assay; type: functional; conditions: SF-268, 48 h, read-out: GI; outline: as §1

SMILES	inhibition of growth at 10 µM [%]
Cc1nc(NC(=S)Nc2ccc(F)cc2)sc1C(=O)NN	< 10

tested on: Staphylococcus aureus; assay: Bactericidal activity against Staphylococcus aureus ATCC 6538 after 18 hrs; type: functional; conditions: ATCC 6538, 18 h; outline: as §4

SMILES	MBC [µg/mL]
Cc1nc(NC(=S)Nc2ccc(F)cc2)sc1C(=O)NN	6.25 (≈ 19.2 µM)

tested on: IGROV-1; assay: Cytotoxicity against human IGROV1 cells assessed as growth inhibition at 10 uM after 48 hrs by SRB assay; type: functional; conditions: IGROV-1, 48 h, read-out: GI; outline: as §1

SMILES	inhibition of growth at 10 µM [%]
Cc1nc(NC(=S)Nc2ccc(F)cc2)sc1C(=O)NN	6.51

tested on: T47D; assay: Cytotoxicity against human T47D cells assessed as growth inhibition at 10 uM after 48 hrs by SRB assay; type: functional; conditions: read-out: GI; outline: as §1

SMILES	inhibition of growth at 10 µM [%]
Cc1nc(NC(=S)Nc2ccc(F)cc2)sc1C(=O)NN	2.52

tested on: Staphylococcus aureus; assay: Antibacterial activity against Staphylococcus aureus ATCC 6538 assessed as growth inhibition at 1 mg/mL after 24 hrs by agar-cup diffusion method; type: functional; conditions: ATCC 6538, 24 h, read-out: DIZ; outline: as §3

SMILES	zone of inhibition at 1000 µg/mL [mm]
Cc1nc(NC(=S)Nc2ccc(F)cc2)sc1C(=O)NN	> 13

tested on: Aspergillus niger; assay: Antifungal activity against Aspergillus niger assessed as growth inhibition at 1 mg/mL after 24 hrs by agar-cup diffusion method; type: functional, organism-based; conditions: not given; outline: as §3

SMILES	growth inhibition (GI)
Cc1nc(NC(=S)Nc2ccc(F)cc2)sc1C(=O)NN	inactive
